In ChEMBL document CHEMBL1137077, “Design, synthesis, anti-HIV activities, and metabolic stabilities of alkenyldiarylmethane (ADAM) non-nucleoside reverse transcriptase inhibitors” (J Med Chem, 2004):

Assays:
MT4 [1] = experiment: Evaluated for cytotoxicity in mock-infected MT-4 cells; format: functional; settings: Homo sapiens
Summary of the method: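 Exponentially growing MT-4 cells were resuspended at 6 × 10⁵ cells/mL in mock-infected wells alongside infected wells, with serial 5-fold compound dilutions run in triplicate. MTT viability was read after 5 days at 540 and 690 nm using the median OD of three wells. CC₅₀ is the concentration reducing OD₅₄₀ of mock-infected controls by 50%.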

[2] = Half-life in rat plasma; format: ADME
MT4 [3] = experiment: Effective concentration required to inhibit cytopathicity of HIV-1(IIIB) in MT-4 cells; Not active; format: functional, cell-based, Homo sapiens
Summary of the method: (§1)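 MT-4 cells resuspended at 6 × 10⁵ cells/mL and infected with HIV-1 IIIB or HIV-2 ROD at 100–300 CCID₅₀, with compound added at infection. Serial 5-fold dilutions were run in triplicate. After 5 days, viability was read by MTT reduction at 540 and 690 nm using the median OD of three wells. EC₅₀ is the concentration giving 50% protection from viral cytopathic effect.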

[4] = system: Human immunodeficiency virus 2; experiment: Effective concentration required to inhibit cytopathicity of HIV-2(ROD) in MT-4 cells.; format: functional, organism-based; settings: mt4; summary of the method: as §1
[5] = system: Human immunodeficiency virus 1; experiment: Effective concentration required to inhibit cytopathicity of HIV-1(IIIB) in MT-4 cells; format: functional, organism-based; settings: Human immunodeficiency virus 1, MT4; summary of the method: as §1
MT4 [6] = experiment: Effective concentration required to inhibit cytopathicity of HIV-2(ROD) in MT-4 cells; format: functional, cell-based; settings: Homo sapiens; summary of the method: as §1
MT4 [7] = experiment: Evaluated for the ability to inhibit cytopathicity of HIV-1(IIIB) in MT-4 cells; format: functional, cell-based; settings: Homo sapiens; summary of the method: as §1

half-life [2] [min] | EC50 [4] | EC50 [5] [µM] | SMILES | CC50 (MT4 [1]) [µM] | EC50 (MT4 [3]) | EC50 (MT4 [6]) [µM] | EC50 (MT4 [7]) [µM]
19.2 | Not Active |  | COC(=O)CCC/C=C(/c1ccc(OC)c(OC)c1)c1cc(C)c(OC)c(C(=O)OC)c1 | 0.25 | Not Active |  | 
 | Not Active |  | CCCCCC=C(c1cc(Cl)c(OC)c(C(=S)OC)c1)c1cc(Cl)c(OC)c(C(=S)OC)c1 | 181 | Not Active |  | 
9 | Not Active | 0.8 | COC(=O)CCC/C=C(\c1cc(C)c(OC)c(C(=O)OC)c1)c1cc(Cl)c(OC)c(C(=O)OC)c1 | 19.1 |  |  | 
5.2 | Not Active | 3.5 | CCCOC(=O)CCCC=C(c1cc(C)c(OC)c(C(=O)OC)c1)c1cc(C)c(OC)c(C(=O)OC)c1 | 93.4 |  |  | 
0.9 | Not Active |  | COC(=O)CCCC=C(c1ccc(OC)c(OC)c1)c1ccc(OC)c(OC)c1 | 7.4 | Not Active |  | 
76.6 |  | 13.2 | COC(=O)c1cc(C(=CCCCc2ccccc2)c2cc(Cl)c(OC)c(C(=O)OC)c2)cc(Cl)c1OC | > 230 |  | 113 | 
35.1 | Not Active |  | COCCCCC=C(c1cc(Br)c(OC)c(C(=O)OC)c1)c1cc(Br)c(OC)c(C(=O)OC)c1 | 28.6 |  |  | 2.8
 | Not Active |  | CCCOC(=O)c1cc(C(=CCCCC(=O)OC)c2cc(C)c(OCCC)c(C(=O)OCCC)c2)cc(C)c1OCCC | > 209 | Not Active |  | 
 | Not Active | 35.4 | COC(=S)CCCC=C(c1cc(Cl)c(OC)c(C(=S)OC)c1)c1cc(Cl)c(OC)c(C(=S)OC)c1 | > 218 |  |  | 
55.3 | Not Active | 1.8 | COC(=O)CCCC=C(c1cc(Cl)c(OC)c(C(=O)SC)c1)c1cc(Cl)c(OC)c(C(=O)SC)c1 | > 224 |  |  | 
6.2 | Not Active | 0.3 | COC(=O)CCCC=C(c1cc(Br)c(OC)c(C(=O)OC)c1)c1cc(Br)c(OC)c(C(=O)OC)c1 | 91 |  |  | 
20.6 | Not Active | 1.1 | C#CCCCC=C(c1cc(Cl)c(OC)c(C(=O)OC)c1)c1cc(Cl)c(OC)c(C(=O)OC)c1 | 143 |  |  | 
2.6 | Not Active |  | COC(=O)CCCC=C(c1ccc(OC)cc1OC)c1ccc(OC)cc1OC | 5.9 | Not Active |  | 
 | Not Active |  | CCCCCC=C(c1cc(Cl)c(OC)c(C(C)=O)c1)c1cc(Cl)c(OC)c(C(C)=O)c1 | 47.1 | Not Active |  | 
58.5 | Not Active | 3 | C=CCCCC=C(c1cc(Br)c(OC)c(C(=O)OC)c1)c1cc(Br)c(OC)c(C(=O)OC)c1 | 62.3 |  |  | 
 | Not Active |  | CCCOc1c(C)cc(C(=CCCCC(=O)OC)c2cc(C)c(OCCC)c(C(=O)OC)c2)cc1C(=O)OC | > 231 | Not Active |  | 

half-life [2] [min] | EC50 [4] | EC50 [5] [µM] | SMILES | CC50 (MT4 [1]) [µM] | EC50 (MT4 [3]) | EC50 (MT4 [6]) [µM] | EC50 (MT4 [7]) [µM]
9 | Not Active | 3.7 | CCOc1c(C)cc(C(=CCCCC(=O)OC)c2cc(C)c(OCC)c(C(=O)OC)c2)cc1C(=O)OC | 73 |  |  | 
55 |  | 2.6 | COC(=O)c1cc(C(=CCCCc2ccccc2)c2cc(Br)c(OC)c(C(=O)OC)c2)cc(Br)c1OC | > 198 |  | 29.3 | 
39.3 |  | 3.7 | C=CCCCC=C(c1cc(Cl)c(OC)c(C(=O)OC)c1)c1cc(Cl)c(OC)c(C(=O)OC)c1 | > 253 |  | 26.4 | 
 | Not Active |  | COc1c(Cl)cc(C(=CCCCCO)c2cc(Cl)c(OC)c(CO)c2)cc1CO | 30.7 | Not Active |  | 
12.4 | Not Active | 0.8 | COC(=O)CCCC=C(c1cc(C#N)c(OC)c(C(=O)OC)c1)c1cc(C#N)c(OC)c(C(=O)OC)c1 | > 247 |  |  | 
5.8 |  | 0.6 | COC(=O)CCCC=C(c1cc(Cl)c(OC)c(C(=O)OC)c1)c1cc(Cl)c(OC)c(C(=O)OC)c1 | 160 |  | 25 | 
 | Not Active |  | COC(=O)CCC/C=C(\c1ccc(OC)c(OC)c1)c1cc(Cl)c(OC)c(C(=O)OC)c1 | 8.7 | Not Active |  | 
3.4 | Not Active | 2.2 | CCCOC(=O)CCCC=C(c1cc(Br)c(OC)c(C(=O)OC)c1)c1cc(Br)c(OC)c(C(=O)OC)c1 | 114 |  |  | 
37.7 | Not Active | 14.1 | CCOC(=O)c1cc(C(=CCCCC(=O)OC)c2cc(C)c(OCC)c(C(=O)OCC)c2)cc(C)c1OCC | > 231 |  |  | 
5.7 | Not Active | 2.7 | COC(=O)c1cc(C(=CCCCC(=O)OC(C)C)c2cc(Br)c(OC)c(C(=O)OC)c2)cc(Br)c1OC | 35.3 |  |  | 
1.7 | Not Active | 3.5 | COC(=O)c1cc(C(=CCCCC(=O)OC(C)C)c2cc(C)c(OC)c(C(=O)OC)c2)cc(C)c1OC | 59.5 |  |  | 
 | Not Active |  | COCCCCC=C(c1cc(Cl)c(OC)c(COC)c1)c1cc(Cl)c(OC)c(COC)c1 | 34 | Not Active |  | 
 | Not Active |  | COC(=O)CCCC(CCCC(=O)OC)=C(c1cc(Br)c(OC)c(C(=O)OC)c1)c1cc(Br)c(OC)c(C(=O)OC)c1 | 78.1 | Not Active |  | 
18.9 | Not Active | 0.7 | C#CCCCC=C(c1cc(Br)c(OC)c(C(=O)OC)c1)c1cc(Br)c(OC)c(C(=O)OC)c1 | 57.8 |  |  | 
7.4 | Not Active | 3.1 | CCCOC(=O)CCCC=C(c1cc(Cl)c(OC)c(C(=O)OC)c1)c1cc(Cl)c(OC)c(C(=O)OC)c1 | 159 |  |  | 
42.9 | Not Active | 1 | COC(=O)CCCC=C(c1cc(C)c(OC)c(C(=O)OC)c1)c1cc(C)c(OC)c(C(=O)OC)c1 | 6.1 |  |  | 
